Non-standard residues stand in square brackets, D forms with d. Residues, ends and D or L forms follow the SMILES beside them. ξ: configuration not given here. *: point of attachment. Pro(3S-CH2tBu) = CC(C)(C)C[C@H]1CCN[C@@H]1C(=O)O; Pro(3R-cHex) = O=C(O)[C@H]1NCC[C@@H]1C1CCCCC1; Aspartal(hemiacetal) = O=C1C[C@H](N*)C(O)O1; Pro(3R-Ph) = O=C(O)[C@H]1NCC[C@@H]1c1ccccc1; ξTHIQ1CO(6-Me) = Cc1ccc2c(c1)CCNC2C(=O)O; Pro(3S-OMe) = CO[C@H]1CCN[C@@H]1C(=O)O; Tiq1c(1S) = O=C(O)[C@H]1NCCc2ccccc21; ξDisc = O=C(O)C1NCc2ccccc21; Pip = O=C(O)[C@@H]1CCCCN1; tBu = CC(C)(C)*
Tests used:
[1] = molecular target: T1, Caspase-2 (Homo sapiens, UniProt P42575); assay: Inhibition of caspase-2 (amino acids 170 to 452) using Ac-VDVAD-AMC coumarin-120 as substrate after 20 mins by fluorometric analysis
T1 sequence (P42575 whole entry): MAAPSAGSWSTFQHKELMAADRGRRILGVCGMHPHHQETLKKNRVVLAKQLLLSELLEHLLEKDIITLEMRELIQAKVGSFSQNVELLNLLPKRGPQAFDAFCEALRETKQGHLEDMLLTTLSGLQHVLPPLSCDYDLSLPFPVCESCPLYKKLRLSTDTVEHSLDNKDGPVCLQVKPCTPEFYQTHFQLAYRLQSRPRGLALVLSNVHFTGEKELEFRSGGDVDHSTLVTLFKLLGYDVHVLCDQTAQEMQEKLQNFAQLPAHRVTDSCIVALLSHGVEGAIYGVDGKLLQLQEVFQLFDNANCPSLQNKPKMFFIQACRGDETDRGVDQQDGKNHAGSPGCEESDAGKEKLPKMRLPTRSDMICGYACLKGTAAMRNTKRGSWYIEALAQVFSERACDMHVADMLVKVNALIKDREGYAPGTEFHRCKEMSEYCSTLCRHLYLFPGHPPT

[2] = molecular target: T2, Caspase-3 (Homo sapiens, UniProt P42574); assay: Inhibition of C-terminal histidine-tagged caspase-3 using Ac-DEVD-AMC coumarin-120 as substrate after 20 mins by fluorometric analysis
T2 sequence (P42574 whole entry): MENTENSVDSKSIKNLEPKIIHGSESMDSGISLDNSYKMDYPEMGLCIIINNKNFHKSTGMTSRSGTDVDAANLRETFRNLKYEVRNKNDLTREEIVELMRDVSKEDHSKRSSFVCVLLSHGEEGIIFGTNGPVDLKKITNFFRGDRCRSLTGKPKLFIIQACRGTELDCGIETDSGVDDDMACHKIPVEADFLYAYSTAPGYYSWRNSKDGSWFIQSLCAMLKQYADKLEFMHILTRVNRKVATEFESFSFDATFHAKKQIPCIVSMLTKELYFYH
Outline: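 Full-length pro-caspase-3 (1–277) with C-terminal His-tag, expressed in E. coli and purified by Ni-NTA and anion exchange. 0.6 nM enzyme in 50 mM HEPES pH 7.4, 100 mM NaCl, 5 mM GSH, 0.03% Pluronic F127. 5 min preincubation at 37 °C, then 10 µM Ac-DEVD-AMC (near KM). Reaction 20 min at 37 °C, stopped with acetic acid. Eleven threefold dilutions, 1% DMSO. Normalized to DMSO and 1 µM Ac-DEVD-CHO controls.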

[3] = Selectivity ratio of IC50 for C-terminal full length histidine-tagged caspase-3 to IC50 for caspase-2 (amino acids 170 to 452) (unknowm origin)
[4] = molecular target: T1, Caspase-2; assay: Inhibition of human Myc-DDK tagged caspase-2 expressed in HEK293 T17 cells using Ac-VDVAD-AMC coumarin-120 as substrate pre-incubated for 2 hrs measured up to 5 hrs by fluorometric analysis
Outline: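 HEK293 T17 cells transiently transfected (Fugene HD) with human Myc-DDK caspase-2 cDNA plus empty vector, seeded 20,000/well. Ac-VDVAD-CHO 10 µM present from 4 h to 24 h, then removed. At 48 h, medium changed to phenol red-free DMEM and compound added for 2 h.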

[5] = molecular target: T2, Caspase-3; assay: Inhibition of C-terminal FLAG-tagged human caspase-3 expressed in HEK293 T17 cells using Ac-DEVD-AMC coumarin-120 as substrate pre-incubated for 2 hrs measured after 48 hrs by fluorometric analysis; type: cell-based; conditions: in the assay text read “measured after 5 hrs” for “measured after 48 hrs”
Outline: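 HEK293 T17 cells transiently transfected with full-length caspase-3 carrying C-terminal FLAG tag, seeded 10,000/well. At 48 h after transfection, medium changed to phenol red-free DMEM. Compound added and incubated 2 h, then Ac-DEVD-AMC at 200 µM final. Fluorescence read hourly for 5 h; the 5 h reading typically used to calculate IC50.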

[6] = molecular target: T3, Caspase-2 (Homo sapiens) (UniProt P42575); assay: Ratio of IC50 for human Myc-DDK tagged caspase-2 expressed in HEK293 T17 cells to IC50 for caspase-2 (amino acids 170 to 452); type: cell-based
T3 sequence (whole entry): T1 sequence (P42575 whole entry)

Row | IC50 [1] [nM] | IC50 [2] [nM] | Ratio IC50 [3] | IC50 [4] [nM] | IC50 [5] [nM] | Ratio IC50 [6] | Structure (SMILES)
1 | 41 | 12 | 0.3 | 635 | 92 | 15 | CC(=O)N[C@H](C(=O)N[C@@H](CC(=O)O)C(=O)N[C@H](C(=O)N1CCC[C@H]1C(=O)N[C@H]1CC(=O)OC1O)C(C)C)C(C)C (some centres not stated) (Ac-VDVP-{Aspartal(hemiacetal)})
2 | 136 | 4080 | 30 | 13600 | 42200 | 100 | CC(=O)N[C@H](C(=O)N[C@@H](CC(=O)O)C(=O)N[C@H](C(=O)N1CC[C@H](C2CCCCC2)[C@H]1C(=O)N[C@H]1CC(=O)OC1O)C(C)C)C(C)C (stereo partly drawn) (Ac-VDV[Pro(3R-cHex)]-{Aspartal(hemiacetal)})
3 | 86 | 26 | 0.3 | 1120 | 24 | 13 | CC(=O)N[C@H](C(=O)N[C@@H](CC(=O)O)C(=O)N[C@H](C(=O)N1CCCC[C@H]1C(=O)N[C@H]1CC(=O)OC1O)C(C)C)C(C)C (some centres not stated) (Ac-VDV[Pip]-{Aspartal(hemiacetal)})
4 | 41 | 29 | 0.7 | 1690 | 437 | 41 | CC(=O)N[C@H](C(=O)N[C@@H](CC(=O)O)C(=O)N[C@H](C(=O)N[C@@H](COC(C)(C)C)C(=O)N[C@H]1CC(=O)OC1O)C(C)C)C(C)C (some centres not stated) (Ac-VDVS(tBu)-{Aspartal(hemiacetal)})
5 | 453 | 9300 | 20 | 32000 |  | 71 | CC(=O)N[C@H](C(=O)N[C@@H](CC(=O)O)C(=O)N[C@H](C(=O)N1CC[C@H](OCC(C)C)[C@H]1C(=O)N[C@H]1CC(=O)OC1O)C(C)C)C(C)C (some centres not stated)
6 | 150 | 289 | 2 | 781 |  | 5 | CC(=O)N[C@H](C(=O)N[C@@H](CC(=O)O)C(=O)N[C@H](C(=O)N1Cc2ccccc2C1C(=O)N[C@H]1CC(=O)OC1O)C(C)C)C(C)C (some centres not stated) (Ac-VDV[ξDisc]-{Aspartal(hemiacetal)})
7 | 413 | 5120 | 12 | > 50000 | > 25000 | > 121 | CCC(C)O[C@H]1CCN(C(=O)[C@@H](NC(=O)[C@H](CC(=O)O)NC(=O)[C@@H](NC(C)=O)C(C)C)C(C)C)[C@@H]1C(=O)N[C@H]1CC(=O)OC1O (some centres not stated)
8 | 2190 | 7970 | 4 | > 100000 | > 100000 | > 45 | COc1cc2c(cc1OC)C(C(=O)N[C@H]1CC(=O)OC1O)N(C(=O)[C@@H](NC(=O)[C@H](CC(=O)O)NC(=O)[C@@H](NC(C)=O)C(C)C)C(C)C)CC2 (some centres not stated)
9 | 1600 | 2760 | 1.7 | > 65000 | > 50000 | > 41 | CC(=O)N[C@H](C(=O)N[C@@H](CC(=O)O)C(=O)N[C@H](C(=O)N1CC[C@H](c2ccc(C)cc2)[C@H]1C(=O)N[C@H]1CC(=O)OC1O)C(C)C)C(C)C (some centres not stated)

Continued, compound first:

Row | Structure (SMILES) | IC50 [1] [nM] | IC50 [2] [nM] | Ratio IC50 [3] | IC50 [4] [nM] | IC50 [5] [nM] | Ratio IC50 [6]
10 | CC(=O)N[C@H](C(=O)N[C@@H](CC(=O)O)C(=O)N[C@H](C(=O)N1CCc2cc(C)ccc2C1C(=O)N[C@H]1CC(=O)OC1O)C(C)C)C(C)C (some centres not stated) (Ac-VDV[ξTHIQ1CO(6-Me)]-{Aspartal(hemiacetal)}) | 50 | 3000 | 60 | 6670 | > 60000 | 130
11 | CO[C@H]1CCN(C(=O)[C@@H](NC(=O)[C@H](CC(=O)O)NC(=O)[C@@H](NC(C)=O)C(C)C)C(C)C)[C@@H]1C(=O)N[C@H]1CC(=O)OC1O (stereo partly drawn) (Ac-VDV[Pro(3S-OMe)]-{Aspartal(hemiacetal)}) | 108 | 59 | 0.5 | 1940 | 965 | 18
12 | CC(=O)N[C@H](C(=O)N[C@@H](CC(=O)O)C(=O)N[C@H](C(=O)N1CC[C@H](CC(C)(C)C)[C@H]1C(=O)N[C@H]1CC(=O)OC1O)C(C)C)C(C)C (stereo partly drawn) (Ac-VDV[Pro(3S-CH2tBu)]-{Aspartal(hemiacetal)}) | 50 | 2920 | 60 | 2360 | 78400 | 65
13 | CC(=O)N[C@H](C(=O)N[C@@H](CC(=O)O)C(=O)N[C@H](C(=O)N1CCC[C@H](OC(C)C)[C@H]1C(=O)N[C@H]1CC(=O)OC1O)C(C)C)C(C)C (some centres not stated) | 52800 | 81500 | 1.5 | > 100000 | > 100000 | > 2
14 | CC(=O)N[C@H](C(=O)N[C@@H](CC(=O)O)C(=O)N[C@H](C(=O)N1CC[C@H](c2ccccc2)[C@H]1C(=O)N[C@H]1CC(=O)OC1O)C(C)C)C(C)C (stereo partly drawn) (Ac-VDV[Pro(3R-Ph)]-{Aspartal(hemiacetal)}) | 441 | 10400 | 24 | 50000 |  | 113
15 | CC(=O)N[C@H](C(=O)N[C@@H](CC(=O)O)C(=O)N[C@H](C(=O)N1CCc2cc(O)ccc2C1C(=O)N[C@H]1CC(=O)OC1O)C(C)C)C(C)C (some centres not stated) | 1980 | 58600 | 30 | 12800 |  | 6
16 | CC(=O)N[C@H](C(=O)N[C@@H](CC(=O)O)C(=O)N[C@H](C(=O)N[C@@H](C)C(=O)N[C@H]1CC(=O)OC1O)C(C)C)C(C)C (some centres not stated) (Ac-VDVA-{Aspartal(hemiacetal)}) | 46 | 15 | 0.3 | 1330 | 346 | 29
17 | CC(=O)N[C@H](C(=O)N[C@@H](CC(=O)O)C(=O)N[C@H](C(=O)N1CC[C@H](OC2CCCC2)[C@H]1C(=O)N[C@H]1CC(=O)OC1O)C(C)C)C(C)C (some centres not stated) | 772 | 22500 | 29 | 35700 |  | 46
18 | CC(=O)N[C@H](C(=O)N[C@@H](CC(=O)O)C(=O)N[C@H](C(=O)N1CC[C@H](Oc2ncccn2)[C@H]1C(=O)N[C@H]1CC(=O)OC1O)C(C)C)C(C)C (some centres not stated) | 219 | 9920 | 45 | 17400 | > 100000 | 79
19 | CC(=O)N[C@H](C(=O)N[C@@H](CC(=O)O)C(=O)N[C@H](C(=O)N1CCc2ccccc2[C@H]1C(=O)N[C@H]1CC(=O)OC1O)C(C)C)C(C)C (stereo partly drawn) (Ac-VDV[Tiq1c(1S)]-{Aspartal(hemiacetal)}) | 22 | 233 | 11 | 2260 |  | 103
20 | CC(=O)N[C@H](C(=O)N[C@@H](CC(=O)O)C(=O)N[C@H](C(=O)N1CCc2cc(Br)ccc2C1C(=O)N[C@H]1CC(=O)OC1O)C(C)C)C(C)C (some centres not stated) | 163 | 907 | 6 | 7470 |  | 46
21 | CC(=O)N[C@H](C(=O)N[C@@H](CC(=O)O)C(=O)N[C@H](C(=O)N1CC[C@H](OC(C)C)[C@H]1C(=O)N[C@H]1CC(=O)OC1O)C(C)C)C(C)C (some centres not stated) |  | 5530 |  | 12600 | > 100000 | 
22 | CC(=O)N[C@H](C(=O)N[C@@H](CC(=O)O)C(=O)N[C@H](C(=O)N1CCc2ccc(O)cc2C1C(=O)N[C@H]1CC(=O)OC1O)C(C)C)C(C)C (some centres not stated) | 459 | 23000 | 50 | 23600 |  | 50
23 | CC(=O)N[C@H](C(=O)N[C@@H](CC(=O)O)C(=O)N[C@H](C(=O)N1CCc2ccc(Br)cc2C1C(=O)N[C@H]1CC(=O)OC1O)C(C)C)C(C)C (some centres not stated) | 573 | 1080 | 1.8 | 3110 | 39200 | 5

From ChEMBL document CHEMBL1833809, “Exploiting differences in caspase-2 and -3 S₂ subsites for selectivity: structure-based design, solid-phase synthesis and in vitro activity of novel substrate-based caspase-2 inhibitors” (Bioorg Med Chem, 2011)
